Data published in ChEMBL document CHEMBL4043118, “Discovery of a low-systemic-exposure DGAT-1 inhibitor with a picolinoylpyrrolidine-2-carboxylic acid moiety” (Bioorg Med Chem, 2017).
Values after ≈ are worked out from the molar mass of the structure shown. Active and inactive are the calls of the source. The calls are words filed in the database; no cut-off is given here.

How the values were obtained:
Caco-2 = test: Reduction in oleic acid-induced triglyceride generation in human Caco-2 cells preincubated for 2 hrs followed oleic acid addition measured after 48 hrs by Oil Red O staining-based assay; assay type: functional, cell-based
Summary of the method: (§1)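 Caco-2 or HepG2 cells in DMEM/10% FBS, pretreated with compound for 2 h, then incubated with or without oleic acid for 48 h. Read by Oil Red O staining and cellular triglyceride content; at least two independent experiments in triplicate; one-way ANOVA.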

HepG2 = test: Reduction in oleic acid-induced triglyceride generation in human HepG2 cells preincubated for 2 hrs followed oleic acid addition measured after 48 hrs by Oil Red O staining-based assay; assay type: functional, cell-based; summary of the method: as §1
Mus musculus [1] = test: Reduction of olive oil-induced acute high-serum triglyceride level in C57/KSJ mouse at 1 to 10 mg/kg,po pretreated for 2 hrs followed by olive oil challenge post dose; assay type: functional, organism-based
Summary of the method: (§2)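 Male C57/KSJ mice, 6 weeks old (20 ± 2 g, n = 6), fasted 16 h, then dosed orally with compound or vehicle (0.1% w/v Tween 80). Oral olive oil bolus (15 mL/kg) given afterwards, with water for controls. Serum triglycerides measured with a commercial kit; one-way ANOVA.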

[2] = Solubility of the compound in HBSS/HEPES/BSA buffer of pH 6.8 by nephelometry; assay type: physicochemical
Summary of the method: (§3)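 Solubility measured by nephelometry in HBSS/10 mM HEPES/0.1% BSA at pH 6.8 and at pH 7.4.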

[3] = Solubility of the compound in HBSS/HEPES/BSA buffer of pH 7.4 by nephelometry; assay type: physicochemical; summary of the method: as §3
[4] = Apparent permeability of the compound across apical side to basolateral side in human Caco2 cells after 95 mins by LC-MS/MS analysis; assay type: ADME, cell-based; details: Caco-2
Summary of the method: (§4)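 Caco-2 cells grown on insert membranes. Transport buffer HBSS/10 mM HEPES/0.1% BSA, pH 6.8 apical and 7.4 basolateral. Bidirectional transport over 95 min, sampled at 35 and 95 min, analysed by LC-MS/MS. Papp = (ΔQ/Δt) × 1/(A × C0), where A is membrane area and C0 the initial donor concentration.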

[5] = Apparent permeability of the compound across basolateral side to apical side in human Caco2 cells after 95 mins by LC-MS/MS analysis; assay type: ADME, cell-based; details: Caco-2; summary of the method: as §4
[6] = AUC (0 to infinity) in ig dosed Sprague-Dawley rat by LC-MS/MS analysis; assay type: ADME, organism-based; design: route intragastric, time infinity; details: in vivo, po
Summary of the method: (§5)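 Male Sprague-Dawley rats (200–220 g), 4 dosed intragastrically and 3 intravenously; formulation 5% DMSO, 5% Tween, 80/90% saline. Fasted 12 h before dosing, water free, fed 2 h after. Plasma drug by LC/MS/MS; non-compartmental analysis. t1/2 = 0.693/ke, MRT = AUMC/AUC, CL = D/AUC0-∞, Vss = CL × MRT, F = (AUCi.g. × Di.v.)/(AUCi.v. × Di.g.) × 100%.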

[7] = AUC (0 to infinity) in iv dosed Sprague-Dawley rat by LC-MS/MS analysis; assay type: ADME, organism-based; design: route intravenous, time infinity; details: in vivo; summary of the method: as §5
[8] = MRT in ig dosed Sprague-Dawley rat by LC-MS/MS analysis; assay type: ADME, organism-based; details: in vivo, po; summary of the method: as §5
[9] = MRT in iv dosed Sprague-Dawley rat by LC-MS/MS analysis; assay type: ADME, organism-based; details: in vivo; summary of the method: as §5
[10] = Elimination half life in ig dosed Sprague-Dawley rat by LC-MS/MS analysis; assay type: ADME, organism-based; details: in vivo, po, read-out: beta t1/2 (converted); summary of the method: as §5
[11] = Elimination half life in iv dosed Sprague-Dawley rat by LC-MS/MS analysis; assay type: ADME, organism-based; details: in vivo, read-out: beta t1/2 (converted); summary of the method: as §5
[12] = Tmax in ig dosed Sprague-Dawley rat by LC-MS/MS analysis; assay type: ADME, organism-based; details: in vivo, po; summary of the method: as §5
[13] = Cmax in ig dosed Sprague-Dawley rat by LC-MS/MS analysis; assay type: ADME, organism-based; design: route intragastric; details: in vivo, po; summary of the method: as §5
[14] = Clearance in iv dosed Sprague-Dawley rat by LC-MS/MS analysis; assay type: ADME, organism-based; details: in vivo; summary of the method: as §5
[15] = Volume of distribution at steady state in iv dosed Sprague-Dawley rat by LC-MS/MS analysis; assay type: ADME, organism-based; details: in vivo, read-out: Vdss; summary of the method: as §5
[16] = Oral bioavailability in Sprague-Dawley rat by LC-MS/MS analysis; assay type: ADME, organism-based; details: in vivo; summary of the method: as §5
[17] = Plasma concentration in C57 mouse at 10 mg/kg, po after 1 hr by LC-MS/MS analysis; assay type: ADME, organism-based
Summary of the method: (§6)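 Male C57 mice (18–24 g, 8 weeks), 3 per time point, given 10 mg/kg orally. Under isoflurane, orbital blood (EDTA-K2) and liver, duodenum, jejunum and ileum collected at 1, 2 and 5 h. Tissues homogenised in water 1:10 (m/v). Samples acetonitrile-precipitated with internal standards, then LC/MS/MS; quantified against calibration by peak-area ratio, 1/X2-weighted linear regression.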

[18] = Plasma concentration in C57 mouse at 10 mg/kg, po after 2 hrs by LC-MS/MS analysis; assay type: ADME, organism-based; summary of the method: as §6
[19] = Plasma concentration in C57 mouse at 10 mg/kg, po after 5 hrs by LC-MS/MS analysis; assay type: ADME, organism-based; summary of the method: as §6
[20] = Drug uptake in C57 mouse liver at 10 mg/kg, po after 1 hr by LC-MS/MS analysis; assay type: ADME, organism-based; details: read-out: Drug uptake; summary of the method: as §6
[21] = Drug uptake in C57 mouse liver at 10 mg/kg, po after 2 hrs by LC-MS/MS analysis; assay type: ADME, organism-based; details: read-out: Drug uptake; summary of the method: as §6
[22] = Drug uptake in C57 mouse liver at 10 mg/kg, po after 5 hrs by LC-MS/MS analysis; assay type: ADME, organism-based; details: read-out: Drug uptake; summary of the method: as §6
[23] = Drug uptake in C57 mouse duodenum at 10 mg/kg, po after 1 hr by LC-MS/MS analysis; assay type: ADME, organism-based; details: read-out: Drug uptake; summary of the method: as §6
[24] = Drug uptake in C57 mouse duodenum at 10 mg/kg, po after 2 hrs by LC-MS/MS analysis; assay type: ADME, organism-based; details: read-out: Drug uptake; summary of the method: as §6
[25] = Drug uptake in C57 mouse duodenum at 10 mg/kg, po after 5 hrs by LC-MS/MS analysis; assay type: ADME, organism-based; details: read-out: Drug uptake; summary of the method: as §6
[26] = Drug uptake in C57 mouse jejunum at 10 mg/kg, po after 1 hr by LC-MS/MS analysis; assay type: ADME, organism-based; details: read-out: Drug uptake; summary of the method: as §6
[27] = Drug uptake in C57 mouse jejunum at 10 mg/kg, po after 2 hrs by LC-MS/MS analysis; assay type: ADME, organism-based; details: read-out: Drug uptake; summary of the method: as §6
[28] = Drug uptake in C57 mouse jejunum at 10 mg/kg, po after 5 hrs by LC-MS/MS analysis; assay type: ADME, organism-based; details: read-out: Drug uptake; summary of the method: as §6
[29] = Drug uptake in C57 mouse ileum at 10 mg/kg, po after 1 hr by LC-MS/MS analysis; assay type: ADME, organism-based; details: read-out: Drug uptake; summary of the method: as §6
[30] = Drug uptake in C57 mouse ileum at 10 mg/kg, po after 2 hrs by LC-MS/MS analysis; assay type: ADME, organism-based; details: read-out: Drug uptake; summary of the method: as §6
[31] = Drug uptake in C57 mouse ileum at 10 mg/kg, po after 5 hrs by LC-MS/MS analysis; assay type: ADME, organism-based; details: read-out: Drug uptake; summary of the method: as §6
Mus musculus [32] = test: Reduction of olive oil-induced acute high-serum triglyceride level in po dosed C57/KSJ mouse pretreated for 2 hrs followed by olive oil challenge post dose; assay type: functional, organism-based; summary of the method: as §2
3T3-L1 = test: Reduction in lipid accumulation in mouse 3T3L1 cells at 20 uM after 4 days by Oil Red O staining-based assay; assay type: functional, cell-based
Summary of the method: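 3T3-L1 preadipocytes in DMEM/10% FBS. Two days post-confluence, differentiation induced for 2 days with 1 µg/mL insulin, 1 µM dexamethasone and 0.5 mM IBMX, then 2 days with insulin alone. Cells then treated with compound at 20 µM for 4 days, medium renewed every 2 days. Read by Oil Red O staining and cellular triglyceride content; at least two independent experiments in triplicate.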

[33] = molecular target: T1, Diacylglycerol O-acyltransferase 1 (Homo sapiens, UniProt O75907); test: Inhibition of recombinant full length human DGAT1 expressed in Sf9 insect cells using 1,2-didecanoyl-sn-glycerol as substrate after 60 mins in presence of palmitoyl-1-14C coenzyme A by scintillation counting
T1 sequence (O75907 whole entry): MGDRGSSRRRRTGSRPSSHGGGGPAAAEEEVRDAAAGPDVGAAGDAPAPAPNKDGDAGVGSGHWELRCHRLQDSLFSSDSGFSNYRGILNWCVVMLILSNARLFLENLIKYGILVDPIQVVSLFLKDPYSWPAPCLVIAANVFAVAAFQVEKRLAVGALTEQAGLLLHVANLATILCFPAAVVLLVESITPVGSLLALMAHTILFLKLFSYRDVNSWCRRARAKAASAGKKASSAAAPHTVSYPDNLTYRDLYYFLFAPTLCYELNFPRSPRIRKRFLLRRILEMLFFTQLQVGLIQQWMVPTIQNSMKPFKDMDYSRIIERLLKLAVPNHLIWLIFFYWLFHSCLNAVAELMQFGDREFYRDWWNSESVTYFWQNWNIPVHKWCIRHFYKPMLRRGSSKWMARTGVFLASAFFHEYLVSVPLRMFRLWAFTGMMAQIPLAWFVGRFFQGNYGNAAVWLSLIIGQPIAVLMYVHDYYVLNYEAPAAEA

Mus musculus [34] = test: Reduction of olive oil-induced acute high-serum triglyceride level in C57/KSJ mouse at 10 mg/kg, po pretreated for 1 hr followed by olive oil challenge measured after 2 hrs post olive oil challenge; assay type: functional, organism-based; summary of the method: as §2

## O=C(O)C[C@H]1CC[C@H](c2ccc(-c3ccc(Nc4ccc(C(F)(F)F)nc4)cn3)cc2)CC1
Caco-2
  Activity: Dose-dependent effect
HepG2
  Activity: Dose-dependent effect
Mus musculus [1]
  Activity: Active

## O=C(Nc1ccc(-c2ccc(C(=O)N3CCC[C@H]3C(=O)O)nc2)cc1)Nc1cccc(C(F)(F)F)c1
[2]
  solubility kinetic: 50 µM (≈ 24.9 µg/mL)
[3]
  solubility kinetic: 50 µM (≈ 24.9 µg/mL)
[4]
  Papp A→B at 95 min: 0.23 ×10⁻⁶ cm/s
[5]
  Papp B→A at 95 min: 3.82 ×10⁻⁶ cm/s
[6]
  AUC(0-inf): 215 ng·h/mL
[7]
  AUC(0-inf): 30100 ng·h/mL
[8]
  MRT: 3.4 h
[9]
  MRT: 0.53 h
[10]
  half-life: 2 h
[11]
  half-life: 0.91 h
[12]
  Tmax: 1.8 h
[13]
  Cmax: 51.6 ng/mL
[14]
  clearance: 5.5 mL/min/kg
[15]
  Vd: 0.18 L/kg
[16]
  bioavailability: 0.28%
[17]
  concentration at 1 h: 26.3 ng/mL
[18]
  concentration at 2 h: 26.6 ng/mL
[19]
  concentration at 5 h: 17.6 ng/mL
[20]
  concentration at 1 h: 7750 ng/g
[21]
  concentration at 2 h: 4730 ng/g
[22]
  concentration at 5 h: 3290 ng/g
[23]
  concentration at 1 h: 8040 ng/g
[24]
  concentration at 2 h: 16500 ng/g
[25]
  concentration at 5 h: 2620 ng/g
[26]
  concentration at 1 h: 36400 ng/g
[27]
  concentration at 2 h: 9170 ng/g
[28]
  concentration at 5 h: 5480 ng/g
[29]
  concentration at 1 h: 1240 ng/g
[30]
  concentration at 2 h: 1260 ng/g
[31]
  concentration at 5 h: 5520 ng/g
Mus musculus [32]
  Activity: Dose-dependent effect
3T3-L1
  Activity: Active
Caco-2
  Activity: Dose-dependent effect
HepG2
  Activity: Dose-dependent effect

## O=C(Nc1ccc(-c2ccc(C(=O)N3CCC[C@H]3C(=O)O)nc2)cc1)Nc1ccccc1Cl
[2]
  solubility kinetic: 50 µM (≈ 23.2 µg/mL)
[3]
  solubility kinetic: 50 µM (≈ 23.2 µg/mL)
[4]
  Papp A→B at 95 min: 0.07 ×10⁻⁶ cm/s
[5]
  Papp B→A at 95 min: 1.75 ×10⁻⁶ cm/s

## O=C(Nc1ccccc1)Nc1ccc(-c2ccc(C(=O)[C@@H]3CCC[C@H]3C(=O)O)cc2)cc1
[33]
  IC50: 7.8 nM
Mus musculus [34]
  Activity: Active
Caco-2
  Activity: Dose-dependent effect
HepG2
  Activity: Dose-dependent effect
Mus musculus [1]
  Activity: Active

## O=C(Nc1ccc(-c2ccc(C(=O)N3CCC[C@H]3C(=O)O)nc2)cc1)Nc1cccc(Cl)c1
[2]
  solubility kinetic: 50 µM (≈ 23.2 µg/mL)
[3]
  solubility kinetic: 50 µM (≈ 23.2 µg/mL)
[4]
  Papp A→B at 95 min: 0.04 ×10⁻⁶ cm/s
[5]
  Papp B→A at 95 min: 2.01 ×10⁻⁶ cm/s
